Results as given in ChEMBL document CHEMBL1153877, “Lowering of 5-nitroimidazole's mutagenicity: towards optimal antiparasitic pharmacophore” (Eur J Med Chem, 2009).

Legend:
THP-1 = assay: Cytotoxicity against human THP1 cells after 72 hrs by propidium iodide-based flow cytometry; type: cell-based; details: THP-1, 72 h
Summary of the method: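 THP1 monocytes kept in RPMI with 10% foetal calf serum, 25 mM HEPES, 25 mM NaHCO₃ and 1% L-glutamine/penicillin-streptomycin at 37 °C, 6% CO₂. Cells at 10⁵ cells/mL exposed for 72 h to various concentrations from DMSO stocks. Drug-free and 0.5% DMSO final controls run alongside. Living cells counted by propidium iodide flow cytometry.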

Salmonella typhimurium [1] = assay: Induction of mutagenicity in Salmonella Typhimurium TA100 assessed as number of revertant per nmol after 48 hrs relative to metranidazole; type: toxicity, organism-based; details: salmonella enterica subsp. enterica serovar typhimurium
Salmonella typhimurium [2] = assay: Ratio of number of revertant per nmol of drug for Salmonella Typhimurium YG1042 to number of revertant per nmol of drug for Salmonella Typhimurium TA100; type: toxicity, organism-based; details: salmonella enterica subsp. enterica serovar typhimurium
Salmonella typhimurium [3] = assay: Induction of mutagenicity in Salmonella Typhimurium YG1042 assessed as number of revertant per ug after 48 hrs; type: toxicity, organism-based; details: salmonella enterica subsp. enterica serovar typhimurium
Summary of the method: (§1)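 YG1042, a TA100 derivative, grown overnight in Nutrient Broth No. 2 with ampicillin and kanamycin. Bacteria preincubated 60 min at 37 °C with shaking with compound in DMSO and 0.1 mL PBS (0.15 M, pH 7.4). Top agar containing histidine/biotin added, then plated on Vogel-Bonner agar. Revertants counted after 48 h. Four doses in triplicate plates; solvent control in quadruplicate. Mutagenic power given as revertants per amount of compound.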

Salmonella typhimurium [4] = assay: Induction of mutagenicity in Salmonella Typhimurium YG1042 assessed as number of revertant per nmol after 48 hrs; type: toxicity, organism-based; details: salmonella enterica subsp. enterica serovar typhimurium; summary of the method: as §1
[5] = Specificity index, ratio of IC50 for human THP1 cells to IC50 for Trichomonas vaginalis TVR87; parameters: species or system THP-1
Summary of the method: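 Specificity index = IC50 against THP1 cells (72 h, propidium iodide flow cytometry) divided by IC50 against T. vaginalis (48 h, trypan blue).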

Trichomonas vaginalis = assay: Antitrichomonas activity against Trichomonas vaginalis TVR87 after 48 hrs by trypan blue staining; type: functional, organism-based; details: TVR87, 48 h
Summary of the method: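 T. vaginalis TVR87 trophozoites grown in TM 161 medium with 10% heat-inactivated horse serum, used one day after subculture in log phase. Assay at 5 × 10³ trophozoites/mL, triplicate cultures, incubated anaerobically at 37 °C for 48 h with a range of compound concentrations from DMSO stocks. DMSO 0.1% final served as negative control. Viable cells counted by trypan blue.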

Salmonella typhimurium [6] = assay: Induction of mutagenicity in Salmonella Typhimurium TA100 assessed as number of revertant per ug after 48 hrs; type: toxicity, organism-based; details: salmonella enterica subsp. enterica serovar typhimurium
Summary of the method: (§2)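 TA100 grown overnight in Nutrient Broth No. 2 with ampicillin. Bacteria preincubated 60 min at 37 °C with shaking with compound in DMSO and 0.1 mL PBS (0.15 M, pH 7.4). Top agar containing histidine/biotin added, then plated on Vogel-Bonner agar. Revertants counted after 48 h. Four consecutive doses in triplicate plates; solvent control in quadruplicate. Mutagenic power given as revertants per amount of compound.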

Salmonella typhimurium [7] = assay: Induction of mutagenicity in Salmonella Typhimurium YG1042 assessed as number of revertant per nmol after 48 hrs relative to metranidazole; type: toxicity, organism-based; details: salmonella enterica subsp. enterica serovar typhimurium
Salmonella typhimurium [8] = assay: Induction of mutagenicity in Salmonella Typhimurium TA100 assessed as number of revertant per nmol after 48 hrs; type: toxicity, organism-based; details: salmonella enterica subsp. enterica serovar typhimurium; summary of the method: as §2

SMILES	IC50 (THP-1) [µM]	Activity (Salmonella typhimurium [1])	Ratio (Salmonella typhimurium [2])	Activity (Salmonella typhimurium [3])	Activity (Salmonella typhimurium [4])	Ratio IC50 [5]	IC50 (Trichomonas vaginalis) [nM]	Activity (Salmonella typhimurium [6])	Activity (Salmonella typhimurium [7])	Activity (Salmonella typhimurium [8])
Cc1nc(CS(=O)(=O)c2ccc(Br)cc2)c([N+](=O)[O-])n1C	326	0.79	1.9	32.91	12.32	493	660	17.61	0.15	6.59
Cn1cncc1[N+](=O)[O-]	> 1970	1.85	12.7	1551.06	197.14	>3125	629	121.79	2.34	15.48
Cn1cnc(CS(=O)(=O)c2ccccc2)c1[N+](=O)[O-]	> 888	1.71	3.5	176.64	49.69	>4460	199	50.91	0.59	14.32
Cc1nc(CS(=O)(=O)c2ccccc2)c([N+](=O)[O-])n1CCO	> 768	0.07	4.9	8.36	2.72	>500	1540	1.72	0.03	0.56
Cc1ccc(S(=O)(=O)Cc2nc(C)n(CCO)c2[N+](=O)[O-])cc1	59	0.19	1.3	6.14	2.08	880	67	4.62	0.02	1.57
Cc1ccc(S(=O)(=O)Cc2ncn(C)c2[N+](=O)[O-])cc1	> 846	2.46	2.7	185.37	54.74	>5458	155	69.71	0.65	20.59
Cc1nc(CS(=O)(=O)c2ccc(F)cc2)c([N+](=O)[O-])n1CC(C)O (stereo not given)	> 699					>293	2380			
Cc1nc(CS(=O)(=O)c2ccc(Cl)cc2)c([N+](=O)[O-])n1C	68	0.28	3.5	25.21	8.31	74	918	7.15	0.1	2.36
Cc1ccc(S(=O)(=O)Cc2nc(C)n(C)c2[N+](=O)[O-])cc1	242	0.56	3.7	54.97	17	684	355	15.03	0.2	4.65
Cn1cnc(CS(=O)(=O)c2ccc(Cl)cc2)c1[N+](=O)[O-]	174	5.27	1.2	167.38	52.85	1101	158	139.44	0.63	44.03
Cc1nc(CS(=O)(=O)c2ccc(Br)cc2)c([N+](=O)[O-])n1CCO	124	0.13	3.4	9.123	3.73	75	1640	2.73	0.04	1.1
Cn1cnc(CS(=O)(=O)c2ccc(Br)cc2)c1[N+](=O)[O-]	> 694	1.78	4	164.42	59.22	>1761	394	41.41	0.7	14.92
Cc1nc(CS(=O)(=O)c2ccccc2)c([N+](=O)[O-])n1C	> 846	0.99	2.7	74.18	21.91	>3525	240	27.91	0.26	8.24
Cc1nc(CS(=O)(=O)c2ccc(F)cc2)c([N+](=O)[O-])n1CCO	> 728	0.08	5.3	10.09	3.46	>416	1750	1.91	0.04	0.66
Cc1nc(CS(=O)(=O)c2ccc(F)cc2)c([N+](=O)[O-])n1C	> 797	0.18	5.1	24.26	7.6	>312	2550	4.72	0.09	1.48
Cc1nc(CS(=O)(=O)c2ccc(Cl)cc2)c([N+](=O)[O-])n1CCO	578	0.27	2.4	14.73	5.3	13136	44	6.22	0.06	2.24
Cn1cnc(CS(=O)(=O)c2ccc(F)cc2)c1[N+](=O)[O-]	> 835	1.26	4.5	157.34	47.09	>2500	334	35.17	0.56	10.53
Cc1ncc([N+](=O)[O-])n1CCO [METRONIDAZOLE]	> 1460						2750			
